Measured values gathered from unrelated publications.
Compare with care: the assays were run in different laboratories.
Action: inhibitor
MAPK14: Mitogen-activated protein kinase 14 (MAPK14, Homo sapiens, UniProt Q16539)

Structure (SMILES) | target | assay | system | conditions | inhibition [%]
COc1cccc2c(NCc3ccccc3)nc(-n3c(N)nc4ccccc43)nc12 | MAPK14 | target engagement in cells, chemoproteomics |  | 20 mM | 16.5
CNC(=O)c1cc(Oc2ccc(NC(=O)Nc3ccc(Cl)c(C(F)(F)F)c3)cc2)ccn1 | MAPK14 | enzyme activity |  | 0.3 µM | -9
CNc1cc(Oc2cc(C(=O)Nc3cc(N4CCN(C)CC4)cc(C(F)(F)F)c3)ccc2C)ncn1 | MAPK14 | target engagement in cells, chemoproteomics | Huh-7 | 1 µM | -29
CS(=O)(=O)Nc1cccc(-c2csc(NC(=O)CSc3nc4nccnc4c(=O)n3CCc3ccccc3)n2)c1 | MAPK14 | enzyme activity |  | 10 µM | -1
COc1cc2ncnc(Nc3ccc(Oc4ccccc4)cc3C)c2cc1OC | MAPK14 | enzyme activity |  | 1 µM | 3
CCCCNc1ncc2c(-c3ccc(F)cc3)nn(C[C@H]3CC[C@H](N)CC3)c2n1 | MAPK14 | target engagement in cells, chemoproteomics |  | 20 mM | 60.6
Cc1ccc(Nc2nccc(N(C)c3ccc4c(C)n(C)nc4c3)n2)cc1S(N)(=O)=O | Mitogen-activated protein kinase 14 (MAPK14, Homo sapiens, UniProt Q16539, T106M) | enzyme activity |  | 10 µM | 13
CC/C(=N\NC(=O)NCc1cccc(O)c1)c1ccc(O)c(C)c1O | MAPK14 | enzyme activity |  | 0.1 µM | -2.8
CCCS(=O)(=O)Nc1ccc(F)c(C(=O)c2c[nH]c3ncc(-c4ccc(Cl)cc4)cc23)c1F | MAPK14 | enzyme activity |  | 1 µM | < 10
CCN(CC)CCNC(=O)c1c(C)[nH]c(/C=C2\C(=O)Nc3ccc(F)cc32)c1C | MAPK14 | enzyme activity |  | 10 µM | -1
CN(C)C1CCN(CC#Cc2nn(C3CCCC3)c3nc(NCc4ccccc4)ncc23)C1 (stereo not drawn) | MAPK14 | enzyme activity, FRET |  | 1 µM | 3
CN1CC(Oc2cnc(C#N)cc2-c2ccn3nc(NC(=O)C4CC4)cc3c2)C1 | MAPK14 | enzyme activity |  | 1 µM | -19
COc1cc2ncnc(Nc3ccc(Oc4ccccc4)c(C)c3C)c2cc1OC | MAPK14 | enzyme activity |  | 1 µM | -3
O=C(CSc1nc2nccnc2c(=O)n1CCc1ccccc1)Nc1nccs1 | MAPK14 | enzyme activity |  | 10 µM | 3
CN(c1ncccc1CNc1nc(Nc2ccc3c(c2)CC(=O)N3)ncc1C(F)(F)F)S(C)(=O)=O | MAPK14 | enzyme activity |  | 1 µM | 0
